From the RNAGym collection of RNA variant scans (doi:10.1126/science.aae0568)
This sample holds only a part of the variants without activity.

B1: tRNA (parent)
chain: GUUCCGUUGGCGUAAUGGUAACGCGUCUCCCUCCUAAGGAGAAGACUGCGGGUUCGAGUCCCGUACGGAACG

Variants of: B1
Assay: yeast fitness relative to wild type (ratio to wild type); higher = fitter; tRNA-Arg(CCU), competitive growth, 37 C, YPD
Procedure, shortened: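 A pool of Saccharomyces cerevisiae strains, each with a tRNA-Arg(CCU) gene variant at the native genomic locus, was competed in YPD at 37°C for 24 hours across six parallel replicates. The variants had been chemically synthesised at a 3% per-site mutation rate over 69 sites, and gene amplicons before and after competition were read by 100-nucleotide paired-end sequencing. Darwinian fitness relative to wild type rested on changes in genotype frequencies. Genotypes required ≥ 100 starting reads, and estimates < 0.5 were set to 0.5.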

| Variant | yeast fitness |
| --- | --- |
| GUUCCGUUGGCGUAAUGGUAACGCGUCUCCCUCCUAAGGAGAAGACUGCGGGUUGGAGUCGCGUACGGAACG [C55G C61G] | ≤ 0.5 |
| GUUCCGUUGGCGUAAUGGUAACGCGUCUCCCUCCUAAGGAGAAGACUGCGGGUUCAACUCCCGAACGGGACG [G56A G58C U64A A69G] | 0.545 |
| GUUCCGUUGGCGUAAUGGUAACGCGUCUCCCUCCUAAGGAGAAGACUGCGGGUUGGUGUCCUGUAUGGAACG [C55G A57U C62U C66U] | ≤ 0.5 |
| GUUCCGUUGGCGUAAUGGUAACGCGUCUCCCUCCUAAGGAGAAGACUGCGGGUUUGAGACCCGUACGGAACG [C55U U59A] | 0.891 |
| GUUCCGUUGGCGUAAUGGUAACGCGUCUCCCUCCUAAGGAGAAGACUGCGGGUUUGAGUCGCGUACGGAACG [C55U C61G] | ≤ 0.5 |
| GUUCCGUUGGCGUAAUGGUAACGCGUCUCCCUCCUAAGGAGAAGACUGCGGGUUUGAGUCACGUACGGAACG [C55U C61A] | 0.524 |
| GUUCCGUUGGCGUAAUGGUAACGCGUCUCCCUCCUAAGGAGAAGACUGCGGGUUUGAGUCACGUUCGGAACG [C55U C61A A65U] | 0.581 |
| GUUCCGUUGGCGUAAUGGUAACGCGUCUCCCUCCUAAGGAGAAGACUGCGGGUUUGAGUCACGUGCGGAACG [C55U C61A A65G] | ≤ 0.5 |
| GUUCCGUUGGCGUAAUGGUAACGCGUCUCCCUCCUAAGGAGAAGACUGCGGGUUCAAGUCCCGUCCGGAACG [G56A A65C] | 1.1 |
| GUUCCGUUGGCGUAAUGGUAACGCGUCUCCCUCCUAAGGAGAAGACUGCGGGUUCAAGUCCCGUGCGGAACG [G56A A65G] | 1.01 |
| GUUCCGUUGGCGUAAUGGUAACGCGUCUCCCUCCUAAGGAGAAGACUGCGGGUUUGAGUCCCGUAGGGAACG [C55U C66G] | 0.668 |
| GUUCCGUUGGCGUAAUGGUAACGCGUCUCCCUCCUAAGGAGAAGACUGCGGGUUCAAAUCCCGUACGGAACG [G56A G58A] | 0.907 |
| GUUCCGUUGGCGUAAUGGUAACGCGUCUCCCUCCUAAGGAGAAGACUGCGGGUUCAACUCCCGUACGGAACG [G56A G58C] | 0.95 |
| GUUCCGUUGGCGUAAUGGUAACGCGUCUCCCUCCUAAGGAGAAGACUGCGGGUUUGAGUCCCAUACGGAUCG [C55U G63A A70U] | 0.551 |
| GUUCCGUUGGCGUAAUGGUAACGCGUCUCCCUCCUAAGGAGAAGACUGCGGGUUGGAGUCCCGUAUGGCACG [C55G C66U A69C] | ≤ 0.5 |
| GUUCCGUUGGCGUAAUGGUAACGCGUCUCCCUCCUAAGGAGAAGACUGCGGGUUUGAGUCCCCUACGGAACG [C55U G63C] | 0.567 |
| GUUCCGUUGGCGUAAUGGUAACGCGUCUCCCUCCUAAGGAGAAGACUGCGGGUUUGAGUCCCGUAGGGACCG [C55U C66G A70C] | ≤ 0.5 |
| GUUCCGUUGGCGUAAUGGUAACGCGUCUCCCUCCUAAGGAGAAGACUGCGGGUUAGAGUCCCGUACCGAACG [C55A G67C] | 0.686 |
| GUUCCGUUGGCGUAAUGGUAACGCGUCUCCCUCCUAAGGAGAAGACUGCGGGUUCAAGUCCGGGACGGAACG [G56A C62G U64G] | ≤ 0.5 |

| Variant | yeast fitness |
| --- | --- |
| GUUCCGUUGGCGUAAUGGUAACGCGUCUCCCUCCUAAGGAGAAGACUGCGGGUUUGAAUCCCGUACAGAACG [C55U G58A G67A] | 0.546 |
| GUUCCGUUGGCGUAAUGGUAACGCGUCUCCCUCCUAAGGAGAAGACUGCGGGUUGGAGUCCCGUACGGAGCG [C55G A70G] | 0.673 |
| GUUCCGUUGGCGUAAUGGUAACGCGUCUCCCUCCUAAGGAGAAGACUGCGGGUUAGAGACCCGUACGGAACG [C55A U59A] | 0.513 |
| GUUCCGUUGGCGUAAUGGUAACGCGUCUCCCUCCUAAGGAGAAGACUGCGGGUUGAAGUCUCGUACGGAACG [C55G G56A C61U] | ≤ 0.5 |
| GUUCCGUUGGCGUAAUGGUAACGCGUCUCCCUCCUAAGGAGAAGACUGCGGGUUGGAGGCCCGUACGGAACG [C55G U59G] | 0.566 |
| GUUCCGUUGGCGUAAUGGUAACGCGUCUCCCUCCUAAGGAGAAGACUGCGGGUUGGAGUACAGUACGAUACG [C55G C60A C62A G68A A69U] | ≤ 0.5 |
| GUUCCGUUGGCGUAAUGGUAACGCGUCUCCCUCCUAAGGAGAAGACUGCGGGUUUGAGUUCCGUACGGAACG [C55U C60U] | 0.584 |
| GUUCCGUUGGCGUAAUGGUAACGCGUCUCCCUCCUAAGGAGAAGACUGCGGGUUGGAGUUCCGUACGCAACG [C55G C60U G68C] | ≤ 0.5 |
| GUUCCGUUGGCGUAAUGGUAACGCGUCUCCCUCCUAAGGAGAAGACUGCGGGUUGGAGUUCCGUACGGAACG [C55G C60U] | ≤ 0.5 |
| GUUCCGUUGGCGUAAUGGUAACGCGUCUCCCUCCUAAGGAGAAGACUGCGGGUUGGAGUCCCGCACGGAACG [C55G U64C] | 0.679 |
| GUUCCGUUGGCGUAAUGGUAACGCGUCUCCCUCCUAAGGAGAAGACUGCGGGUUGGAGUGCCGUAUGGAACG [C55G C60G C66U] | ≤ 0.5 |
| GUUCCGUUGGCGUAAUGGUAACGCGUCUCCCUCCUAAGGAGAAGACUGCGGGUUGGAGUCCCCUACCGAACG [C55G G63C G67C] | 0.532 |
| GUUCCGUUGGCGUAAUGGUAACGCGUCUCCCUCCUAAGGAGAAGACUGCGGGUUCAUGUCCGGUACGGAACG [G56A A57U C62G] | ≤ 0.5 |
| GUUCCGUUGGCGUAAUGGUAACGCGUCUCCCUCCUAAGGAGAAGACUGCGGGUUUGAGUCCGGUAAGGAACG [C55U C62G C66A] | 0.53 |
| GUUCCGUUGGCGUAAUGGUAACGCGUCUCCCUCCUAAGGAGAAGACUGCGGGUUGGAGUACCGUAAGGAACG [C55G C60A C66A] | ≤ 0.5 |
| GUUCCGUUGGCGUAAUGGUAACGCGUCUCCCUCCUAAGGAGAAGACUGCGGGUUAGAGUCCCGUACGUUACG [C55A G68U A69U] | ≤ 0.5 |
| GUUCCGUUGGCGUAAUGGUAACGCGUCUCCCUCCUAAGGAGAAGACUGCGGGUUCAAGUCCCGUAUGGAACG [G56A C66U] | 1.1 |
| GUUCCGUUGGCGUAAUGGUAACGCGUCUCCCUCCUAAGGAGAAGACUGCGGGUUUGAGUCCAGUACGGAACG [C55U C62A] | 0.627 |
